From ChEMBL document CHEMBL1777707, “Structure-based design, synthesis, and nonalcoholic steatohepatitis (NASH)-preventive effect of phenylpropanoic acid peroxisome proliferator-activated receptor (PPAR) α-selective agonists” (Bioorg Med Chem, 2011) come the findings set out here.

Calls of active or inactive are those of the source. No cut-off for these calls is given here.

Test [1] addresses T1, Peroxisome proliferator-activated receptor alpha (Homo sapiens, UniProt Q07869).
T1 sequence (Q07869 whole entry): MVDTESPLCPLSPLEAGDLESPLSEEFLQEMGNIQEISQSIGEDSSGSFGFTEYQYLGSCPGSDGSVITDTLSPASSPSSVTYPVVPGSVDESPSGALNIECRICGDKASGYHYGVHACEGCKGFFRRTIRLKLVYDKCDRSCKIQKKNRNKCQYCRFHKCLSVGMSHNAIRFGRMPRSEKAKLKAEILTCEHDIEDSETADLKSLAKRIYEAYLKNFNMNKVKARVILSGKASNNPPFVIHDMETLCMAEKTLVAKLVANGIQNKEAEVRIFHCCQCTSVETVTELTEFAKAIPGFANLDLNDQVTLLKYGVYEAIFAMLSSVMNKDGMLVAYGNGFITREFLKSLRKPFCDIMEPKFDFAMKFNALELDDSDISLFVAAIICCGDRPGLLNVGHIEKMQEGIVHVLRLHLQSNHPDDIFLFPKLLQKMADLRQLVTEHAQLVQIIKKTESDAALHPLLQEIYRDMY
The experiment in a line: Agonist activity at Gal4-fussed PPARalpha expressed in human HEK293 cells by reporter gene assay. It is filed as functional, cell-based. The gist of the method:
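Transient transfection of HEK-293 cells with PPAR-GAL4 chimeric receptor plus reporter. EC50 is the molar concentration giving 50% of maximal reporter activity; racemates tested as such.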

In test [2] the target is T2, Peroxisome proliferator-activated receptor delta (Homo sapiens, UniProt Q03181).
T2 sequence (Q03181 whole entry): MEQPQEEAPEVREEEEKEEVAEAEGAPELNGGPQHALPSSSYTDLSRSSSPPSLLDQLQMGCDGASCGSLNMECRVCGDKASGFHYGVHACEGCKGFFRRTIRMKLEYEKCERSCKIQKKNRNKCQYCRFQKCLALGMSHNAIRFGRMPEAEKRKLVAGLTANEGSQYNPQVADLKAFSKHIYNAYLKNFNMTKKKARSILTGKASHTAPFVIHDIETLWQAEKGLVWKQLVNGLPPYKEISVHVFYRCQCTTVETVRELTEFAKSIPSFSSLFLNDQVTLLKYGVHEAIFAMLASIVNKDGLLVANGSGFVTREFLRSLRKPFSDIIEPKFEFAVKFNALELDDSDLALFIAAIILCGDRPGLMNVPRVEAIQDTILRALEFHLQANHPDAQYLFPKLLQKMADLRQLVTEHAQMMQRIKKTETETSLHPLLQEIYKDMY
The experiment in a line: Agonist activity at Gal4-fussed PPARdelta expressed in human HEK293 cells by reporter gene assay. It is filed as functional, cell-based.

Test [3] concerns the target T3, Peroxisome proliferator-activated receptor gamma (Homo sapiens, UniProt P37231).
T3 sequence (P37231 whole entry): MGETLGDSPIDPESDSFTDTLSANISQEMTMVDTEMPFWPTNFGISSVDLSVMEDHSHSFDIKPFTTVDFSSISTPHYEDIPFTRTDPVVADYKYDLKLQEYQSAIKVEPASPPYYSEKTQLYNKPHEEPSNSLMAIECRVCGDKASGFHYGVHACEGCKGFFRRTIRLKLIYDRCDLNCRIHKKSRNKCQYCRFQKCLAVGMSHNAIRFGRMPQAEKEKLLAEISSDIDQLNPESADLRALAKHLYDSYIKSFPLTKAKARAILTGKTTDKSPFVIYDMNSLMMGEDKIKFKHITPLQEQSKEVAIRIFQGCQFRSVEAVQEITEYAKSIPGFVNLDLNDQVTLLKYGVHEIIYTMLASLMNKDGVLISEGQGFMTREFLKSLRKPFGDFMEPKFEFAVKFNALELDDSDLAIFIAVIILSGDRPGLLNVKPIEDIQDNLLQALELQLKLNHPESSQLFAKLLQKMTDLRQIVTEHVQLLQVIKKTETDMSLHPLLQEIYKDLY
The experiment in a line: Agonist activity at Gal4-fussed PPARgamma expressed in human HEK293 cells by reporter gene assay. It is filed as functional, cell-based.

A short description of test [4]: Selectivity ratio EC50 for Gal4-fussed PPARdelta to EC50 for Gal4-fussed PPARalpha.
Test [5] has as its system Rattus norvegicus. Kind of test: Protection against nonalcoholic steatohepatitis progression in 4 weeks choline deficient high-fat diet fed methemoglobinemic Wistar rat assessed as prevention of liver atrophy formation at 1 mg/kg/day, ip administered for 6 weeks by hematoxylin and eosin staining in presence of 40 mg/kg/day, ip of sodium nitrite. It is filed as functional, organism-based. The gist of the method:
(§1)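 Rats fed CDHF diet from 6 weeks of age for 4 weeks, then kept on CDHF over a 6-week period with daily ip NaNO2 40 mg/kg to cause methemoglobinemia; treated group also got compound 1 mg/kg/day. Controls were normal chow, CDHF alone and NASH. Housed singly, 12-h light-dark cycle, food and water ad libitum. Endpoints taken at study end.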

Test [6] deals with Rattus norvegicus. Kind of test: Protection against nonalcoholic steatohepatitis progression in 4 weeks choline deficient high-fat diet fed methemoglobinemic Wistar rat assessed as prevention of nodule formation in liver at 1 mg/kg/day, ip administered for 6 weeks by hematoxylin and eosin staining in presence of 40 mg/kg/day, ip of sodium nitrite. It is filed as functional, organism-based. Put shortly:
as §1

Test [7] has as its system Rattus norvegicus. The experiment in a line: Protection against nonalcoholic steatohepatitis progression in 4 weeks choline deficient high-fat diet fed methemoglobinemic Wistar rat assessed as effect on features of fatty liver at 1 mg/kg/day, ip administered for 6 weeks by hematoxylin and eosin staining in presence of 40 mg/kg/day, ip of sodium nitrite. It is filed as functional, organism-based. The gist of the method: as §1

The test system of test [8] is Rattus norvegicus. The experiment in a line: Protection against nonalcoholic steatohepatitis progression in 4 weeks choline deficient high-fat diet fed methemoglobinemic Wistar rat assessed as prevention of liver fibrosis at 1 mg/kg/day, ip administered for 6 weeks by Masson Trichrome staining in presence of 40 mg/kg/day, ip of sodium nitrite. It is filed as functional, organism-based. Put shortly:
as §1

Test [9] has as its system Rattus norvegicus. Kind of test: Protection against nonalcoholic steatohepatitis progression in 4 weeks choline deficient high-fat diet fed methemoglobinemic Wistar rat assessed as prevention of liver necrosis at 1 mg/kg/day, ip administered for 6 weeks by Masson Trichrome staining in presence of 40 mg/kg/day, ip of sodium nitrite. It is filed as functional, organism-based. Put shortly: as §1

Test [10] deals with Rattus norvegicus. The experiment in a line: Protection against nonalcoholic steatohepatitis progression in 4 weeks choline deficient high-fat diet fed methemoglobinemic Wistar rat assessed as increase of aspartate amino transferase level at 1 mg/kg/day, ip administered for 6 weeks in presence of 40 mg/kg/day, ip of sodium nitrite. It is filed as functional, organism-based. The gist of the method: as §1

The test system of test [11] is Rattus norvegicus. Kind of test: Protection against nonalcoholic steatohepatitis progression in 4 weeks choline deficient high-fat diet fed methemoglobinemic Wistar rat assessed as increase of alanine transaminase level at 1 mg/kg/day, ip administered for 6 weeks in presence of 40 mg/kg/day, ip of sodium nitrite. It is filed as functional, organism-based. Put shortly:
as §1

Test [12] concerns Rattus norvegicus. The experiment in a line: Protection against nonalcoholic steatohepatitis progression in 4 weeks choline deficient high-fat diet fed methemoglobinemic Wistar rat assessed as increase of alkaline phosphatase level at 1 mg/kg/day, ip administered for 6 weeks in presence of 40 mg/kg/day, ip of sodium nitrite. It is filed as functional, organism-based. The gist of the method:
as §1

In test [13] the test system is Rattus norvegicus. Kind of test: Protection against nonalcoholic steatohepatitis progression in 4 weeks choline deficient high-fat diet fed methemoglobinemic Wistar rat assessed as increase of liver function at 1 mg/kg/day, ip administered for 6 weeks in presence of 40 mg/kg/day, ip of sodium nitrite. It is filed as functional, organism-based. Put shortly: as §1

For the compound `CC[C@@H](Cc1ccc(OC)c(CNC(=O)c2ccc(Oc3ccc(F)cc3)cc2)c1)C(=O)O`, the results for the EC50 in test [1], in [2] and in [3] were 5 nM, 300 nM and 920 nM, respectively. Moreover, the Ratio EC50 in test [4] is 25. In addition, the result in test [5], in test [6], in [8], in [9], in [10] and in test [11] was Active. Also, the result in test [12] and in test [13] was Active. Moreover, the result in [7] was inactive.

Consider `CC[C@@H](Cc1ccc(OC)c(CNC(=O)c2ccc(Oc3ccc(Cl)cc3)cc2)c1)C(=O)O`, for which the EC50 in test [1] turned out to be 15 nM; in test [2], 580 nM; in test [3] it was 830 nM.

Take `CC[C@@H](Cc1ccc(OC)c(CNC(=O)c2ccc(Oc3ccc(Br)cc3)cc2)c1)C(=O)O`: the EC50 was 29 nM in [1], 800 nM in [2] and 990 nM in test [3].

Regarding `CCC(Cc1ccc(OC)c(CNC(=O)c2ccc(Oc3ccccc3)cc2)c1)C(=O)O` (racemic), the values for the EC50 in test [1], in [2] and in test [3] were 8.8 nM, 120 nM and 820 nM, respectively.

`CCC(Cc1ccc(OC)c(CNC(=O)c2ccc(OC(F)(F)F)cc2)c1)C(=O)O` (racemic): the EC50 is 12 nM in test [1], 110 nM in test [2] and 4400 nM in test [3].

As to `CCC(Cc1ccc(OC)c(CNC(=O)c2cccc(Oc3ccccc3)c2)c1)C(=O)O` (racemic), the EC50 in test [1] is 41 nM; in test [2], 4800 nM; in [3] it was 4600 nM.

Consider `CCC(Cc1ccc(OC)c(CNC(=O)c2ccccc2Oc2ccccc2)c1)C(=O)O` (racemic), for which the EC50 in [1] was 3600 nM; in [2], over 10000 nM; in [3], over 10000 nM.

As to `CCC(Cc1ccc(OC)c(CNC(=O)c2cccc(-c3ccccc3)c2)c1)C(=O)O` (racemic), the EC50 in test [1] worked out at 74 nM; in [2], 4100 nM; in [3] it was 710 nM.

As to `CCC(Cc1ccc(OC)c(CNC(=O)c2ccccc2-c2ccccc2)c1)C(=O)O` (racemic), the EC50 in test [1] was 3600 nM; in test [2] it was over 10000 nM; in test [3] it was over 10000 nM.

Regarding `CCC(Cc1ccc(OC)c(CNC(=O)c2ccc(OCc3ccccc3)cc2)c1)C(=O)O` (racemic), the EC50 was found to be 52 nM in test [1], 1400 nM in [2] and 460 nM in test [3].

Turning to `CCC(Cc1ccc(OC)c(CNC(=O)c2ccc(OCCc3ccccc3)cc2)c1)C(=O)O` (racemic), the EC50 turned out to be 60 nM in test [1], 1400 nM in test [2] and 780 nM in test [3].

Consider `CCC(Cc1ccc(OC)c(CNC(=O)c2ccc(C)cc2)c1)C(=O)O` (racemic), for which the EC50 in test [2] was 360 nM; in test [3], 9600 nM.

`CCC(Cc1ccc(OC)c(CNC(=O)c2ccccc2)c1)C(=O)O` (racemic) showed an EC50 in test [3] of over 10000 nM.

With `CCC(Cc1ccc(OC)c(CNC(=O)c2ccc(-c3ccccc3)cc2)c1)C(=O)O` (racemic), the results for the EC50 in test [1] and in test [3] were 7.6 nM and 340 nM, respectively.
